# According to ChEMBL document CHEMBL1765055 (J Med Chem, 2011):
# Several values for one entry are separate records, joined by “and”; a condition that tells them apart may be missing. Identical values can stand only once. Non-standard residues stand in square brackets, D forms with d. Residues, ends and D or L forms follow the SMILES beside them. N(4-hydroxyphenethyl)Gly = O=C(O)CNCCc1ccc(O)cc1; Gly(N-4-hydroxybenzyl) = O=C(O)CNCc1ccc(O)cc1; N(1S-Me-propyl)Gly = CC[C@H](C)NCC(=O)O
# What was measured:
# [1] = target: T1, Neurotensin receptor type 2 (Homo sapiens, UniProt O95665); assay: Agonist activity at human NTS2 receptor expressed in HEK293 cells assessed as inhibition of constitutive activity on MAPK-mediated luciferase activity; format: functional, cell-based
# T1 sequence (O95665 whole entry): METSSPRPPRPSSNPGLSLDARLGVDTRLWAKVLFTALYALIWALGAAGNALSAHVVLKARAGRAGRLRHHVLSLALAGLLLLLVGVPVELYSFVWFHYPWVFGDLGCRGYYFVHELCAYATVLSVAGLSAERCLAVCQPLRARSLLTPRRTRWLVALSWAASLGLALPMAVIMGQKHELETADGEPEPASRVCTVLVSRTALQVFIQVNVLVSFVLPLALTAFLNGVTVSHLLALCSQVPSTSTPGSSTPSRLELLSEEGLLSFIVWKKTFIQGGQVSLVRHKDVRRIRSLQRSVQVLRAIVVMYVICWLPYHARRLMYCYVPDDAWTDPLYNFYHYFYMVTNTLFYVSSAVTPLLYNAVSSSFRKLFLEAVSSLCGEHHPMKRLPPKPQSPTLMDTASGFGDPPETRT
# [2] = target: T1, Neurotensin receptor type 2; assay: Displacement of [3H]NT from human NTS2 receptor expressed in HEK293 cells; format: cell-based
# [3] = target: T1, Neurotensin receptor type 2; assay: Agonist activity at human NTS2 receptor expressed in HEK293 cells assessed as inhibition of constitutive activity on MAPK-mediated luciferase activity at 3 uM in presence of SR142948A; format: functional, cell-based
# Method in brief: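 HEK 293 cells transiently expressing hNTS2 plus Elk1 trans-activator/luciferase reporter plasmids were reseeded in 1% FBS medium. They received 3 μM compound together with graded concentrations of the antagonist SR142948A for 24 h at 37 °C. Luciferase luminescence was measured as the readout of constitutive MAPK activity. Mean curves came from 7–11 independent experiments in triplicate.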
# [4] = target: T2, Neurotensin receptor type 1 (Homo sapiens, UniProt P30989); assay: Displacement of [3H]neurotensin from human NTS1 receptor expressed in CHO cells; format: cell-based
# T2 sequence (P30989 whole entry): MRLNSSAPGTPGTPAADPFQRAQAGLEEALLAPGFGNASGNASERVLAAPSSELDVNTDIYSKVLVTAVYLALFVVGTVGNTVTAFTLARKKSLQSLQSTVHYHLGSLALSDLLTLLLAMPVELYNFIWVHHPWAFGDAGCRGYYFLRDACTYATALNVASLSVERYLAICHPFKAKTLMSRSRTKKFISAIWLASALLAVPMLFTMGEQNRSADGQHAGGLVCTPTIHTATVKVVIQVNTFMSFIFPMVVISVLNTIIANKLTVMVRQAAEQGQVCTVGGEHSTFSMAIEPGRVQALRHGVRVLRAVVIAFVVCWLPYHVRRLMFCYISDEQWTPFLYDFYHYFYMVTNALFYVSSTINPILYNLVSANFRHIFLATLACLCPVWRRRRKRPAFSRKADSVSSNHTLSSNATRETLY
# Homo sapiens = organism: Homo sapiens; assay: Selectivity ratio of Ki for human NTS1 to Ki for human NTS2
# [5] = target: T1, Neurotensin receptor type 2; assay: Ratio of compound Emax to neurotensin Emax for human NTS2 receptor
# [6] = target: T2, Neurotensin receptor type 1; assay: Ratio of compound Emax to neurotensin Emax for human NTS1 receptor
Molecule,Ki [2],Ki [4],Ratio Ki (Homo sapiens),further results
CC[C@H](C)[C@H](NC(=O)CN(CCc1ccc(O)cc1)C(=O)[C@@H]1CCCN1C(=O)[C@H](CCCNC(=N)N)NC(=O)[C@@H](N)CCCNC(=N)N)C(=O)N[C@@H](CC(C)C)C(=O)O,8.8 nM,–,–,EC50 [1]: 480 nM; Activity [3]: Dose-dependent effect
CC[C@H](C)[C@H](NC(=O)[C@H](CC1=CC=C(O)CC1)NC(=O)[C@@H]1CCCN1C(=O)[C@H](CCCNC(=N)N)NC(=O)[C@@H](N)CCCNC(=N)N)C(=O)N[C@@H](CC(C)C)C(=O)O,–,–,–,Kd [2]: 1.2 nM
CC[C@H](C)[C@H](NC(=O)[C@H](Cc1ccc(O)cc1)NC(=O)[C@@H]1CCCN1C(=O)[C@H](CCCCN)NC(=O)[C@@H](N)CCCCN)C(=O)N(CC(=O)O)CC(C)C,1600 nM,–,–,–
CC[C@H](C)[C@H](NC(=O)CN(CCc1ccc(OC)cc1)C(=O)[C@@H]1CCCN1C(=O)[C@H](CCCN=C(N)N)NC(=O)[C@@H](N)CCCN=C(N)N)C(=O)N[C@@H](CC(C)C)C(=O)O,38 nM,–,–,–
CC[C@H](C)[C@H](NC(=O)CN(CCc1ccccc1)C(=O)[C@@H]1CCCN1C(=O)[C@H](CCCN=C(N)N)NC(=O)[C@@H](N)CCCN=C(N)N)C(=O)N[C@@H](CC(C)C)C(=O)O,20 nM,–,–,–
CC[C@H](C)[C@H](NC(=O)[C@H](Cc1ccc(O)cc1)NC(=O)[C@@H]1CCCN1C(=O)[C@H](CCCCN)NC(=O)CNCCCCN)C(=O)N[C@@H](CC(C)C)C(=O)O,0.74 nM,–,–,–
CC[C@H](C)[C@H](NC(=O)[C@H](Cc1ccc(O)cc1)NC(=O)[C@@H]1CCCN1C(=O)[C@H](CCCCN)NC(=O)[C@@H](N)CCCCN)C(=O)N[C@@H](CC(C)C)C(=O)O,6.1 nM,–,–,–
CC[C@H](C)N(CC(=O)N[C@@H](CC(C)C)C(=O)O)C(=O)[C@H](Cc1ccc(O)cc1)NC(=O)[C@@H]1CCCN1C(=O)[C@H](CCCCN)NC(=O)[C@@H](N)CCCCN (H-KKPY[N(1S-Me-propyl)Gly]L-OH),330 nM and 1200 nM,3000 nM and 3300 nM,–,–
CC[C@H](C)[C@H](NC(=O)CN(Cc1ccc(O)cc1)C(=O)[C@@H]1CCCN1C(=O)[C@H](CCCCN)NC(=O)[C@@H](N)CCCCN)C(=O)N[C@@H](CC(C)C)C(=O)O (H-KKP[Gly(N-4-hydroxybenzyl)]IL-OH),1000 nM,30000 nM,30,–
CC[C@H](C)[C@H](NC(=O)CN(CCc1ccc(O)cc1)C(=O)[C@@H]1CCCN1C(=O)[C@H](CCCCN)NC(=O)[C@@H](N)CCCCN)C(=O)N[C@@H](CC(C)C)C(=O)O (H-KKP[N(4-hydroxyphenethyl)Gly]IL-OH),4.3 nM,32000 nM,7400,Emax [5]: 3.1; EC50 [1]: 590 nM
CC[C@H](C)[C@H](NC(=O)CN(CCc1ccc(O)cc1)C(=O)[C@@H]1CCCN1C(=O)[C@H](CCCNC(=N)N)NC(=O)[C@@H](N)CCCCN)C(=O)N[C@@H](CC(C)C)C(=O)O (H-KRP[N(4-hydroxyphenethyl)Gly]IL-OH),4.4 nM,8300 nM,1900,Emax [5]: 4.6; EC50 [1]: 690 nM
CC[C@H](C)[C@H](NC(=O)CN(CCc1ccc(O)cc1)C(=O)[C@@H]1CCCN1C(=O)[C@H](CCCCN)NC(=O)[C@@H](N)CCCNC(=N)N)C(=O)N[C@@H](CC(C)C)C(=O)O (H-RKP[N(4-hydroxyphenethyl)Gly]IL-OH),6.7 nM,80000 nM,12000,Emax [5]: 2.6; EC50 [1]: 840 nM; Emax [6]: 0.07
H-RAPYIL-OH [listing 1 of 2 here],24 nM,11 nM,–,–
H-RAPYIL-OH [listing 2 of 2 here],–,–,0.46,–
H-RRAYIL-OH [listing 1 of 2 here],63 nM,26 nM,–,–
H-RRPAIL-OH [listing 1 of 2 here],83 nM,1300 nM,–,–
H-RRPYAL-OH [listing 1 of 2 here],63 nM,100 nM,–,–
H-RRPYAL-OH [listing 2 of 2 here],–,–,1.6,–

# Second part, led by results:
Ki [2],Ki [4],Ratio Ki (Homo sapiens),Molecule,further results
1300 nM,–,–,CC[C@H](C)[C@H](NC(=O)[C@H](Cc1ccc(O)cc1)NC(=O)[C@@H]1CCCN1C(=O)[C@H](CCCNC(=N)N)NC(=O)[C@@H](N)CCCNC(=N)N)C(=O)N[C@@H](C)C(=O)O,–
100 nM,–,–,CC[C@H](C)[C@H](NC(=O)CN(CCc1ccccn1)C(=O)[C@@H]1CCCN1C(=O)[C@H](CCCNC(=N)N)NC(=O)[C@@H](N)CCCNC(=N)N)C(=O)N[C@@H](CC(C)C)C(=O)O,–
21 nM,–,–,CC[C@H](C)[C@H](NC(=O)[C@H](Cc1ccc(O)cc1)NC(=O)[C@@H]1CCCN1C(=O)CN(CCCCN)C(=O)[C@@H](N)CCCCN)C(=O)N[C@@H](CC(C)C)C(=O)O,–
56 nM,4.6 nM,0.082,H-ARPYIL-OH,–
–,–,0.41,H-RRAYIL-OH [listing 2 of 2 here],–
–,–,16,H-RRPAIL-OH [listing 2 of 2 here],–
